ChEMBL document CHEMBL1159327, “(+)-7S-Hydroxyxestospongin A from the marine sponge Xestospongia sp. and absolute configuration of (+)-xestospongin D” (2002)
In brackets after ≈: the same amount, converted by molar mass. Activity calls are given as the source filed them. The calls are words filed in the database; no cut-off is given here.

How the values were obtained:
Candida albicans [1] = assay: Antimicrobial activity against fluconazole-resistant Candida albicans ATCC 14503 after 16 to 18 hrs by microbroth dilution assay; type: functional
Method in brief: (§1)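 Broth microdilution susceptibility testing, adapted with minor changes from a published method, incubated at 37 °C for 16–18 h; read-out is the minimum inhibitory concentration. C. krusei and C. glabrata strains came from the University of Texas Medical Center. C. albicans UCD FR1 was raised in-house by repeated passage through Sabouraud medium containing inhibitory fluconazole concentrations.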

Candida albicans [2] = assay: Antimicrobial activity against Candida albicans UCD FRI after 16 to 18 hrs by microbroth dilution assay; type: functional; method in brief: as §1
Nakaseomyces glabratus [3] = assay: Antimicrobial activity against Candida glabrata after 16 to 18 hrs by microbroth dilution assay; type: functional; method in brief: as §1
Pichia kudriavzevii [4] = assay: Antimicrobial activity against Candida krusei after 16 to 18 hrs by microbroth dilution assay; type: functional; method in brief: as §1
Oryctolagus cuniculus = organism: Oryctolagus cuniculus; assay: Inhibition of IP3-sensitive Ca2+ channel activity in endoplasmic reticulum of rabbit cerebellum assessed as Ca2+ release; type: tissue-based
Pichia kudriavzevii [5] = assay: Antimicrobial activity against Candida krusei up to 300 ug/disk by disk diffusion method; type: functional, organism-based
Method in brief: (§2)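 Disk diffusion antifungal test, up to 300 μg/disk, read as a zone of inhibition. C. glabrata and C. krusei were clinical strains from the University of Texas Medical Center. C. albicans UCD FR1 was raised in-house by repeated passage through Sabouraud medium containing inhibitory concentrations of fluconazole.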

Candida albicans [6] = assay: Antimicrobial activity against fluconazole-resistant Candida albicans ATCC 14503 up to 300 ug/disk by disk diffusion method; type: functional, organism-based
Candida albicans [7] = assay: Antimicrobial activity against Candida albicans UCD FRI up to 300 ug/disk by disk diffusion method; type: functional, organism-based; method in brief: as §2
Nakaseomyces glabratus [8] = assay: Antimicrobial activity against Candida glabrata up to 300 ug/disk by disk diffusion method; type: functional, organism-based; method in brief: as §2

| SMILES | MIC (Candida albicans [1]) [µg/mL] | MIC (Candida albicans [2]) [µg/mL] | MIC (Nakaseomyces glabratus [3]) [µg/mL] | MIC (Pichia kudriavzevii [4]) [µg/mL] | ED50 (Oryctolagus cuniculus) [nM] | Activity (Pichia kudriavzevii [5]) | Activity (Candida albicans [6]) | Activity (Candida albicans [7]) | Activity (Nakaseomyces glabratus [8]) |
| --- | --- | --- | --- | --- | --- | --- | --- | --- | --- |
| C[C@@H]1[C@H](O)[C@@H](C)/C=C/C=C/C=C/C=C/C=C/C=C/C=C/[C@H](O[C@@H]2O[C@H](C)[C@@H](O)[C@H](N)[C@@H]2O)C[C@@H]2O[C@](O)(C[C@@H](O)C[C@@H](O)[C@H](O)CC[C@@H](O)C[C@@H](O)CC(=O)O[C@H]1C)C[C@H](O)[C@H]2C(=O)O [AMPHOTERICIN B] | 0.3 (≈ 0.325 µM) | 1 (≈ 1.08 µM) | 1 (≈ 1.08 µM) |  |  |  |  |  |  |
| C1CCC[C@H]2CCCN3CC[C@@H](CCCCCC[C@@H]4CCCN5CC[C@@H](CC1)O[C@@H]45)O[C@@H]23 | 100 (≈ 224 µM) | 100 (≈ 224 µM) | 30 (≈ 67.2 µM) | 30 (≈ 67.2 µM) | 300 |  |  |  |  |
| O[C@]12CCCCCC[C@@H]3CCN4CCC[C@H](CCCCCC[C@@H]5CCN(CCC1)[C@H]2O5)[C@@H]4O3 [(+)-DEMETHYLXESTOSPONGIN B] | 100 (≈ 216 µM) | 30 (≈ 64.8 µM) | 30 (≈ 64.8 µM) | 30 (≈ 64.8 µM) |  |  |  |  |  |
| C1CCC[C@@H]2CCCN3CC[C@@H](CCCCCC[C@@H]4CCCN5CC[C@@H](CC1)O[C@@H]45)O[C@@H]23 | 100 (≈ 224 µM) | 100 (≈ 224 µM) | 100 (≈ 224 µM) | 100 (≈ 224 µM) |  |  |  |  |  |
| O[C@H]1C[C@H]2CCCCCC[C@@H]3CCN4CCC[C@@H](CCCCCC[C@@H]5CCN(C1)[C@H]2O5)[C@@H]4O3 |  |  |  |  | 6400 | inactive | inactive | inactive | inactive |
| OC(Cn1cncn1)(Cn1cncn1)c1ccc(F)cc1F [FLUCONAZOLE] | 1 (≈ 3.27 µM) | 100 (≈ 327 µM) | 100 (≈ 327 µM) | 100 (≈ 327 µM) |  |  |  |  |  |
| O[C@]12CCCCCC[C@@H]3CCN4CCC[C@@H](CCCCCC[C@@H]5CCN(CCC1)[C@H]2O5)[C@@H]4O3 | 100 (≈ 216 µM) | 100 (≈ 216 µM) | 100 (≈ 216 µM) | 100 (≈ 216 µM) | 800 |  |  |  |  |
